M1 PAM = human M1 muscarinic receptor positive allosteric modulators, primary screen, CHO-K1 cells, Fluo-8 calcium fluorescence, 1536-well | Muscarinic acetylcholine receptor M1 (Homo sapiens), P11229 | CHO-K1 hM1, ACh EC20; 0% = ACh EC20, 100% = maximal ACh | activation, % at 3 µM | 360,000 compounds, 0.088% hits | AID 588819, 2011; in the data active means activation above about 19%, passing the limit was not always enough
CHRM5 antagonist = human M5 muscarinic receptor antagonists, primary screen, CHO cells, Fluo-8 calcium fluorescence. Muscarinic acetylcholine receptor M5 (Homo sapiens), P08912. CHO-hM5 cells, ACh EC80. inhibition, % at 3 µM. 360,000 compounds, 0.59% hits. AID 624040, 2012;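 active means inhibition above a per-plate cutoff, the mean of that plate's test compounds plus 3 SD, cut at about 27% in these data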;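 further: 0% = acetylcholine EC80 with DMSO and 100% = DMSO without agonist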
Target sequence (P08912 whole entry, looked up): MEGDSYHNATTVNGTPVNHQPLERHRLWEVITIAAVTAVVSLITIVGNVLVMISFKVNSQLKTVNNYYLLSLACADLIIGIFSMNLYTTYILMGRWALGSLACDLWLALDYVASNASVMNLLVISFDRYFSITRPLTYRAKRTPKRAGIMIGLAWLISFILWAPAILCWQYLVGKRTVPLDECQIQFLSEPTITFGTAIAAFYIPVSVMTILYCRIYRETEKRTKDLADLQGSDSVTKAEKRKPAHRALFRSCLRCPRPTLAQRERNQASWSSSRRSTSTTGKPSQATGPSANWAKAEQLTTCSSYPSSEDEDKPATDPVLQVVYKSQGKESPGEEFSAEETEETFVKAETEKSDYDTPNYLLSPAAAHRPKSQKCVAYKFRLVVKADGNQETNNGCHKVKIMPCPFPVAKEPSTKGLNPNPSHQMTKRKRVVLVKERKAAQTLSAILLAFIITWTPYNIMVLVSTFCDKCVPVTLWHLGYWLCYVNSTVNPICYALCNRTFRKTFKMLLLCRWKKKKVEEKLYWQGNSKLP
M1 antag = human M1 muscarinic receptor antagonists, primary screen, CHO-K1 cells, Fluo-8 calcium fluorescence, 1536-well; Muscarinic acetylcholine receptor M1 (Homo sapiens), P11229; CHO-K1 hM1, ACh EC80 antagonist; 360,000 compounds, 1.3% hits; inhibition, % at 3 µM; AID 588852, 2011;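 active means percent inhibition above its own plate's cutoff, namely the mean of that plate's compound wells plus 3 SD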;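 further: peak over basal fluorescence ratio during 140 s after agonist addition; 0% = ACh EC80 plus DMSO and 100% = DMSO alone without agonist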
CHRM5 agonist = human M5 muscarinic receptor agonists, primary screen, CHO-K1 cells, Fluo-8 calcium fluorescence; CHO-K1 hM5 cells; 0% DMSO wells, 100% maximal acetylcholine response; 360,000 compounds, 0.19% hits; activation, % at 3 µM;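 active means activation above the run's mean over test compounds plus 3 SD, cut at about 23% in these data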;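 further: signal is peak over basal fluorescence ratio across the kinetic read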
M1 ag = human M1 muscarinic receptor agonists, primary screen, Fluo-8 calcium fluorescence, CHO-K1 cells, HTS; Muscarinic acetylcholine receptor M1 (Homo sapiens), P11229; CHO-K1 hM1, agonist mode; 0% DMSO, 100% acetylcholine EC100; activation, % at 3 µM; 360,000 compounds, 0.33% hits; AID 588814, 2011;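 active means activation above the run's mean compound activation plus 3 SD, cut at about 16% in these data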;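 further: peak over basal fluorescence ratio within a 140 s kinetic read after compound addition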
M5 PAM = human M5 muscarinic receptor positive allosteric modulators, primary screen, CHO-K1 cells, Fluo-8 calcium fluorescence; Muscarinic acetylcholine receptor M5 (Homo sapiens), P08912; CHO-K1 hM5, ACh EC20 PAM; 0% = ACh EC20, 100% = ACh EC100; activation, % at 3 µM; 360,000 compounds, 0.3% hits; AID 624038, 2012;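 active means activation above the run cutoff, the mean activation of all test compounds plus 3 SD, cut at about 18% in these data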
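system = human M5 receptor in CHO-K1 cells | compound = one concentration, 3 µM final (nominal) | schedule = Post-acetylcholine fluorescence recording 140 s | signal = Fluo-8 calcium dye fluorescence, kinetic read | benchmarks = low control EC20 acetylcholine (0%), high control EC100 acetylcholine (100%) | repeats = singlicate, one well per test compound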
Numbers without * were called inactive; / = not tested or not shown. Only some compounds are listed: those with a hit (about 2% of all), similar ones and a draw of the others.

SMILES	M1 PAM	CHRM5 antagonist	M1 antag	CHRM5 agonist	M1 ag	M5 PAM
OCCC1CN(Cc2cnc(-c3ccc(Cl)cc3)nc2)CCN1C1CCCCC1 (stereo not given)	-14	30*	18	-9	-6	-14
COc1cc2ccccc2cc1C(=O)Nc1ccc(Cc2ccncc2)cc1	-16	16	30*	-1	-1	-17
CCCCOc1ccc(CN2CCCCC2)cc1	-31	-1	42*	-7	-15	-1
COc1cccc(C(NC(C)=O)c2nc(-c3ccc(F)cc3OC)cs2)c1 (stereo not given)	-6	0	4	-1	-3	-1
Clc1ccc(-c2cn(-c3ccc(Cl)cc3)c3[n+]2CCCCC3)cc1	-14	7	19	-18	-9	-7
CC1CCCCC12NC(=O)N(CC(=O)NCc1ccc3c(c1)OCO3)C2=O (stereo not given)	-3	9	-2	5	-2	-1
CCOC(=O)c1cc(C)n(-c2c(C)n(C)n(-c3ccccc3)c2=O)c1C	-14	3	34*	-6	-5	-1
O=C1C(NS(=O)(=O)c2cccs2)=C(N2CCN(Cc3ccccc3)CC2)C(=O)c2ccccc21	-14	13	31*	-2	-2	-23
CCN(CC(=O)Nc1c(F)cccc1F)C(=O)c1cc(-c2cccs2)nn1-c1ccccc1	-17	19	36*	1	-1	-27
CCCS(=O)(=O)NC(=O)C1(C)CCN(C(=O)c2cc(C(C)(C)C)nn2C)C1 (stereo not given)	14	-8	-8	0	1	8
CC(C)(C)c1ccccc1OCCCCN1CCCC1	0	8	4	-5	-4	-10
Brc1cccc(-c2cnc3n2CCCCC3)c1	-19	14	48*	-10	-4	-16
CN1CCN(c2ccc(NC(=S)NC(=O)c3cccc4ccccc34)cc2)CC1	-22	17	45*	-8	-3	-11
COc1ccc(NC(=O)N(C)C[C@H]2Oc3c(NC(=O)Nc4ccc5c(c4)OCO5)cccc3C(=O)N([C@H](C)CO)C[C@@H]2C)cc1	-10	11	22	-4	-2	-28
CCCCCCn1c2c(c(=N)c3c1CCC3)CCC2	3	8	4	-4	-13	-1
CC(C)COC(=O)N1CCCCC1c1cc(C(=O)Nc2ccccc2)no1 (stereo not given)	5	-2	-18	-1	-1	1
S=C(NCCC(c1ccccc1)c1ccccc1)Nc1ccccc1Cl	-13	8	-12	-6	-4	-15
Oc1ccc(Cl)cc1C=Nc1ccc2c3c(cccc13)CC2	-1	35*	17	53*	22*	-14
OC(c1cccc(CN2CCCCC2)c1)c1ncc(-c2ccccc2Cl)[nH]1 (stereo not given)	-25	9	24	-2	-9	-16
Cc1cc(-c2cc(NC=O)c3ncc(-c4cccc(C(=O)NCCN(C)C)c4)n3c2)cc(C)c1O	7	7	-16	-1	-9	0
C[C@@H]1CN([C@H](C)CO)C(=O)CCCn2nncc2CO[C@H]1CN(C)S(=O)(=O)c1ccc(-n2cccn2)cc1	5	-12	-14	0	-4	6
CCN1CCN(CCC(=O)Nc2ccc(Br)c(C)c2)CC1	2	-13	-17	-6	-6	20*
COc1ccc(C[C@H]2CN3C(=NC[C@H]3C)N2CCNC(=O)c2ccc(C)c(Br)c2)cc1	-33	17	76*	-9	-11	-26
CCOC(=O)c1nnc(-c2ccccc2)nc1Sc1ccccc1Cl	-7	29*	11	0	-3	-2
CCN(C)C1CN(Cc2cn(Cc3cccc(Cl)c3)nn2)S(=O)(=O)C1 (stereo not given)	/	-4	/	0	/	-8
SMILES	M1 PAM	CHRM5 antagonist	M1 antag	CHRM5 agonist	M1 ag	M5 PAM
COc1ccc(NC(=O)N[C@H]2CC[C@@H](CC(=O)NC3CCC3)O[C@@H]2CO)cc1	/	10	/	0	/	-3
COc1ccc(N=Cc2sc(O)c3ccccc23)cc1	-11	17	30*	3	30*	-22
COc1ccc(-c2nc3c(C)cc(Br)cn3c2CC2CCCCC2)cc1OC	-4	-2	-9	0	-5	-7
COc1ccc(NC(=O)C2CCN(S(C)(=O)=O)CC2)c(OC)c1	10	-1	-16	0	0	-4
CCC1CCCCN1C(=O)c1cc(COc2ccc3ncccc3c2)on1 (stereo not given)	-13	41*	31	7	-1	-29
Cc1cc(C)nc(NS(=O)(=O)c2ccc(NC(=O)C3(c4ccc([N+](=O)[O-])cc4)CCCC3)cc2)n1	8	3	15	19	24*	5
CCOC(=O)Cn1nc(C)n(-c2cccc(Cl)c2)c1=O	24	-5	-19	6	1	19*
COc1cc(C2c3[nH]c4ccccc4c3CC3COC(=O)N32)cc(OC)c1O (stereo not given)	13	10	-26	-1	0	-5
CCCCCN(C(=O)CCC(=O)OCC(=O)NCCc1ccccc1)c1c(N)n(CCCC)c(=O)[nH]c1=O	3	-4	-4	-1	-5	5
O=C(O)c1ccc(N/N=C/C=C/c2ccc([N+](=O)[O-])o2)cc1	-13	28*	36*	36*	27*	-10
Nc1ccc(/C=C/C(=O)c2cccs2)cc1	-3	10	11	33*	14	-11
CCOC(=O)c1c(NC(=S)N2CCN(C)CC2)sc2c1CCN(C(=O)OCC)C2	15	-1	-12	5	23*	7
CCCCCCCCCCCCCCCC[N+](C)(C)CCl	-21	29*	43*	-11	-7	-45
CCOc1ccc(S(=O)(=O)NCCC(=O)NCC(c2ccc(OC)cc2)N2CCOCC2)cc1 (stereo not given)	8	10	-19	-3	-7	-2
Cc1cccc(C)c1NC(=O)C1(C)CSCC(=O)N1Cc1cccc(C(F)(F)F)c1 (stereo not given)	/	-7	/	0	/	10
COc1ccc(N=Cc2c(O)c3ccccc3n2C(C)=O)cc1	4	11	-5	3	-4	-2
CCOc1ccc(NC(=NCc2ccc3c(c2)OCO3)SC2CC(=O)N(c3ccc(OCC)cc3)C2=O)cc1 (stereo not given)	8	-10	-5	-4	1	19*
CCc1nc2c(OCC(=O)c3ccc(Cl)cc3Cl)cccn2c1N(C)C(=O)COc1ccccc1	-2	12	-14	-3	-7	-8
